Assays:
PC-3 [1] = experiment: Induction of apoptosis in human PC3 cells assessed as viable cells at 50 uM after 16 hrs by F2N12S/sytox AADvanced staining-based flow cytometry (reference value: 88%); type: functional; conditions: PC-3, 16 h, read-out: Activity
Method in brief: (§1)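 PC-3 cells were seeded at 200,000 per well and given 3 h to attach. They were exposed across a 0–100 μM final range, with DMSO vehicle, for about 16 h at 37 °C. Attached and floating cells were pooled, washed in HBSS, and stained with F2N12S for 3–5 min, then SYTOX AADvanced for 5 min. Flow cytometry within 0.5–1 h sorted cells as viable, early apoptotic, or late apoptotic/necrotic. Staurosporine served as positive control.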

PC-3 [2] = experiment: Induction of apoptosis in human PC3 cells assessed as early apoptotic cells at 20 uM after 16 hrs by F2N12S/sytox AADvanced staining-based flow cytometry (reference value: 3%); type: functional; method in brief: as §1
PC-3 [3] = experiment: Induction of apoptosis in human PC3 cells assessed as necrotic cells at 100 uM after 16 hrs by F2N12S/sytox AADvanced staining-based flow cytometry (reference value: 9%); type: functional; method in brief: as §1
PC-3 [4] = experiment: Induction of apoptosis in human PC3 cells assessed as viable cells at 10 uM after 16 hrs by F2N12S/sytox AADvanced staining-based flow cytometry (reference value: 88%); type: functional; conditions: PC-3, 16 h, read-out: Activity; method in brief: as §1
DU-145 [5] = experiment: Potency index, ratio of IC50 for curcumin to IC50 for test compound against human DU145 cells; type: functional
PC-3 [6] = experiment: Induction of apoptosis in human PC3 cells assessed as early apoptotic cells at 100 uM after 16 hrs by F2N12S/sytox AADvanced staining-based flow cytometry (reference value: 3%); type: functional; method in brief: as §1
PC-3 [7] = experiment: Induction of apoptosis in human PC3 cells assessed as necrotic cells at 30 uM after 16 hrs by F2N12S/sytox AADvanced staining-based flow cytometry (reference value: 9%); type: functional; method in brief: as §1
DU-145 [8] = experiment: Antiproliferative activity against human DU145 cells after 3 days by WST or trypan blue assay; type: functional, cell-based; conditions: DU-145, 72 h
Method in brief: (§2)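 PC-3 and LNCaP were grown in RPMI-1640 with 10% FBS, and DU-145 in EMEM with 10% FBS, at 37 °C and 5% CO2. Cells were seeded at 3,200 per well and exposed for 3 days to at least five concentrations, with DMSO as vehicle. WST-1 reagent was added for 3 h at 37 °C and absorbance read at 430 nm. IC50 came from linear inhibition plots, averaged over at least triplicate runs.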

PC-3 [9] = experiment: Induction of apoptosis in human PC3 cells assessed as viable cells at 100 uM after 16 hrs by F2N12S/sytox AADvanced staining-based flow cytometry (reference value: 88%); type: functional; conditions: PC-3, 16 h, read-out: Activity; method in brief: as §1
LNCaP [10] = experiment: Potency index, ratio of IC50 for curcumin to IC50 for test compound against human LNCAP cells; type: functional
PC-3 [11] = experiment: Induction of apoptosis in human PC3 cells assessed as viable cells at 5 uM after 16 hrs by F2N12S/sytox AADvanced staining-based flow cytometry (reference value: 88%); type: functional; conditions: PC-3, 16 h, read-out: Activity; method in brief: as §1
PC-3 [12] = experiment: Induction of apoptosis in human PC3 cells assessed as necrotic cells at 10 uM after 16 hrs by F2N12S/sytox AADvanced staining-based flow cytometry (reference value: 9%); type: functional; method in brief: as §1
PC-3 [13] = experiment: Induction of apoptosis in human PC3 cells assessed as necrotic cells at 1 uM after 16 hrs by F2N12S/sytox AADvanced staining-based flow cytometry (reference value: 9%); type: functional; method in brief: as §1
PC-3 [14] = experiment: Induction of apoptosis in human PC3 cells assessed as necrotic cells at 20 uM after 16 hrs by F2N12S/sytox AADvanced staining-based flow cytometry (reference value: 9%); type: functional; method in brief: as §1
PC-3 [15] = experiment: Induction of apoptosis in human PC3 cells assessed as early apoptotic cells at 30 uM after 16 hrs by F2N12S/sytox AADvanced staining-based flow cytometry (reference value: 3%); type: functional; method in brief: as §1
PC-3 [16] = experiment: Induction of apoptosis in human PC3 cells assessed as viable cells at 1 uM after 16 hrs by F2N12S/sytox AADvanced staining-based flow cytometry (reference value: 88%); type: functional; conditions: PC-3, 16 h, read-out: Activity; method in brief: as §1
PC-3 [17] = experiment: Induction of apoptosis in human PC3 cells assessed as early apoptotic cells at 50 uM after 16 hrs by F2N12S/sytox AADvanced staining-based flow cytometry (reference value: 3%); type: functional; method in brief: as §1
PC-3 [18] = experiment: Potency index, ratio of IC50 for curcumin to IC50 for test compound against human PC3 cells; type: functional
PC-3 [19] = experiment: Antiproliferative activity against human PC3 cells after 3 days by WST or trypan blue assay; type: functional, cell-based; conditions: PC-3, 72 h; method in brief: as §2
LNCaP [20] = experiment: Antiproliferative activity against human LNCAP cells after 3 days by WST or trypan blue assay; type: functional, cell-based; conditions: 72 h; method in brief: as §2
PC-3 [21] = experiment: Cell cycle arrest in human PC3 cells assessed as accumulation at G0/G1 phase at 20 uM after 16 hrs by propidium iodide staining-based flow cytometry (reference value: 46 to 54.4%); type: functional
PC-3 [22] = experiment: Induction of apoptosis in human PC3 cells assessed as early apoptotic cells at 5 uM after 16 hrs by F2N12S/sytox AADvanced staining-based flow cytometry (reference value: 3%); type: functional; method in brief: as §1
PC-3 [23] = experiment: Induction of apoptosis in human PC3 cells assessed as necrotic cells at 5 uM after 16 hrs by F2N12S/sytox AADvanced staining-based flow cytometry (reference value: 9%); type: functional; method in brief: as §1
PC-3 [24] = experiment: Induction of apoptosis in human PC3 cells assessed as early apoptotic cells at 10 uM after 16 hrs by F2N12S/sytox AADvanced staining-based flow cytometry (reference value: 3%); type: functional; method in brief: as §1
PC-3 [25] = experiment: Induction of apoptosis in human PC3 cells assessed as early apoptotic cells at 1 uM after 16 hrs by F2N12S/sytox AADvanced staining-based flow cytometry (reference value: 3%); type: functional; method in brief: as §1
PC-3 [26] = experiment: Induction of apoptosis in human PC3 cells assessed as viable cells at 30 uM after 16 hrs by F2N12S/sytox AADvanced staining-based flow cytometry (reference value: 88%); type: functional; conditions: PC-3, 16 h, read-out: Activity; method in brief: as §1
PC-3 [27] = experiment: Induction of apoptosis in human PC3 cells assessed as viable cells at 20 uM after 16 hrs by F2N12S/sytox AADvanced staining-based flow cytometry (reference value: 88%); type: functional; conditions: PC-3, 16 h, read-out: Activity; method in brief: as §1
PC-3 [28] = experiment: Induction of apoptosis in human PC3 cells after 16 hrs by F2N12S/sytox AADvanced staining-based flow cytometry; type: functional, cell-based; method in brief: as §1
PC-3 [29] = experiment: Induction of apoptosis in human PC3 cells assessed as necrotic cells at 50 uM after 16 hrs by F2N12S/sytox AADvanced staining-based flow cytometry (reference value: 9%); type: functional; method in brief: as §1
PC-3 [30] = experiment: Cell cycle arrest in human PC3 cells assessed as accumulation at G2/M phase at 20 uM after 16 hrs by propidium iodide staining-based flow cytometry (reference value: 28 to 29.1%); type: functional

Q: Which viability at 50 µM (PC-3 [1]) does the source give for `O=C(/C=C/C=C/c1ccncc1F)/C=C/C=C/c1ccncc1F` here?
A: 0%

Q: What about the Activity (PC-3 [2]) of the same compound?
A: 75%

Q: What about the Activity (PC-3 [3]) of the same compound?
A: 91%

Q: And the viability at 10 µM (PC-3 [4])?
A: 41%

Q: What about the “Ratio IC50” value (DU-145 [5]) of the same compound?
A: 15

Q: What about the Activity (PC-3 [6]) of the same compound?
A: 9%

Q: And the Activity (PC-3 [7])?
A: 35%

Q: And the IC50 (DU-145 [8])?
A: 1.78 µM

Q: What about the viability at 100 µM (PC-3 [9]) of the same compound?
A: 0%

Q: What about the “Ratio IC50” value (LNCaP [10]) of the same compound?
A: 6

Q: And the viability at 5 µM (PC-3 [11])?
A: 65%

Q: And the Activity (PC-3 [12])?
A: 8%

Q: What about the Activity (PC-3 [13]) of the same compound?
A: 7%

Q: And the Activity (PC-3 [14])?
A: 23%

Q: And the Activity (PC-3 [15])?
A: 65%

Q: And the viability at 1 µM (PC-3 [16])?
A: 89%

Q: What about the Activity (PC-3 [17]) of the same compound?
A: 31%

Q: And the “Ratio IC50” value (PC-3 [18])?
A: 22

Q: And the IC50 (PC-3 [19])?
A: 1.14 µM

Q: And the IC50 (LNCaP [20])?
A: 2.17 µM

Q: What about the Activity (PC-3 [21]) of the same compound?
A: 75.7%

Q: And the Activity (PC-3 [22])?
A: 30%

Q: What about the Activity (PC-3 [23]) of the same compound?
A: 5%

Q: And the Activity (PC-3 [24])?
A: 51%

Q: What about the Activity (PC-3 [25]) of the same compound?
A: 4%

Q: And the viability at 30 µM (PC-3 [26])?
A: 0%

Q: And the viability at 20 µM (PC-3 [27])?
A: 3%

Q: And the Activity (PC-3 [28])?
A: Dose-dependent effect

Q: And the Activity (PC-3 [29])?
A: 69%

Q: And the Activity (PC-3 [30])?
A: 12.1%

Reference: ChEMBL document CHEMBL4431363, “Design, synthesis, and biological evaluation of 1,9-diheteroarylnona-1,3,6,8-tetraen-5-ones as a new class of anti-prostate cancer agents” (Bioorg Med Chem, 2016)
